Results taken from ChEMBL document CHEMBL3286116, “Synthesis, biological evaluation and structure-activity correlation study of a series of imidazol-based compounds as Candida albicans inhibitors” (Eur J Med Chem, 2014).
Converted amounts (≈) assume the structure as drawn.

Columns and labels:
Assay type in all cases: functional
Candida albicans [1] = test: Antifungal activity against Candida albicans ATCC 90028 after 48 hrs by CLSI broth microdilution method; conditions: ATCC 90028, 48 h
Procedure, shortened: (§1)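 Yeast CLSI broth microdilution (M27-A3). Compounds dissolved in DMSO at 100× the top test concentration, then diluted as serial two-fold dilutions in RPMI 1640 to final 0.125–64. Inoculum was 1.0–1.5 × 10^3 cells mL−1, incubated at 35 °C and read for growth at 48 h. MIC is the lowest concentration giving ≥50% growth inhibition versus growth control. Reported as the median of five replicates and as the geometric mean.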

Candida albicans [2] = test: Antifungal activity against Candida albicans ATCC 20891 after 48 hrs by CLSI broth microdilution method; conditions: ATCC 20891, 48 h; procedure, shortened: as §1
Candida albicans [3] = test: Antifungal activity against Candida albicans PMC 1011 after 48 hrs by CLSI broth microdilution method; conditions: PMC 1011, 48 h; procedure, shortened: as §1
Pichia kudriavzevii [4] = test: Antifungal activity against Candida krusei DSM 6128 after 48 hrs by CLSI broth microdilution method; conditions: DSM 6128, 48 h; procedure, shortened: as §1
Pichia kudriavzevii [5] = test: Antifungal activity against Candida krusei PMC 0613 after 48 hrs by CLSI broth microdilution method; conditions: PMC 0613, 48 h; procedure, shortened: as §1
Candida tropicalis [6] = test: Antifungal activity against Candida tropicalis PMC 0910 after 48 hrs by CLSI broth microdilution method; conditions: PMC 0910, 48 h; procedure, shortened: as §1
Candida tropicalis [7] = test: Antifungal activity against Candida tropicalis DSM 11953 after 48 hrs by CLSI broth microdilution method; conditions: DSM 11953, 48 h; procedure, shortened: as §1
Candida parapsilosis [8] = test: Antifungal activity against Candida parapsilosis DSM 11224 after 48 hrs by CLSI broth microdilution method; conditions: Lodderomyces parapsilosis, DSM 11224, 48 h; procedure, shortened: as §1
Candida parapsilosis [9] = test: Antifungal activity against Candida parapsilosis ATCC 22019 after 48 hrs by CLSI broth microdilution method; conditions: Lodderomyces parapsilosis, ATCC 22019, 48 h; procedure, shortened: as §1
Nakaseomyces glabratus [10] = test: Antifungal activity against Candida glabrata PMC 0805 after 48 hrs by CLSI broth microdilution method; conditions: PMC 0805, 48 h; procedure, shortened: as §1
Nakaseomyces glabratus [11] = test: Antifungal activity against Candida glabrata PMC 0807 after 48 hrs by CLSI broth microdilution method; conditions: PMC 0807, 48 h; procedure, shortened: as §1
Cryptococcus neoformans [12] = test: Antifungal activity against Cryptococcus neoformans PMC 2123 after 72 hrs by CLSI broth microdilution method; conditions: PMC 2123, 72 h
Procedure, shortened: (§2)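 Cryptococcus neoformans tested by CLSI broth microdilution in RPMI 1640, with serial two-fold dilutions from DMSO stocks at 100× the top concentration, final 0.125–64. Inoculum was 1.0–1.5 × 10^3 cells mL−1 at 35 °C, with growth read at 72 h. MIC is the lowest concentration with ≥50% growth inhibition versus control. Median of five replicates, plus geometric mean.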

Cryptococcus neoformans [13] = test: Antifungal activity against Cryptococcus neoformans PMC 2136 after 72 hrs by CLSI broth microdilution method; conditions: PMC 2136, 72 h; procedure, shortened: as §2
Cryptococcus neoformans [14] = test: Antifungal activity against Cryptococcus neoformans PMC 2115 after 72 hrs by CLSI broth microdilution method; conditions: PMC 2115, 72 h; procedure, shortened: as §2
Cryptococcus neoformans [15] = test: Antifungal activity against Cryptococcus neoformans PMC 2103 after 72 hrs by CLSI broth microdilution method; conditions: PMC 2103, 72 h; procedure, shortened: as §2
Cryptococcus neoformans [16] = test: Antifungal activity against Cryptococcus neoformans PMC 2107 after 72 hrs by CLSI broth microdilution method; conditions: PMC 2107, 72 h; procedure, shortened: as §2
Cryptococcus neoformans [17] = test: Antifungal activity against Cryptococcus neoformans PMC 2102 after 72 hrs by CLSI broth microdilution method; conditions: PMC 2102, 72 h; procedure, shortened: as §2
Cryptococcus neoformans [18] = test: Antifungal activity against Cryptococcus neoformans DSM 11959 after 72 hrs by CLSI broth microdilution method; conditions: DSM 11959, 72 h; procedure, shortened: as §2
Cryptococcus neoformans [19] = test: Antifungal activity against Cryptococcus neoformans PMC 2111 after 72 hrs by CLSI broth microdilution method; conditions: PMC 2111, 72 h; procedure, shortened: as §2
[20] = system: Trichophyton mentagrophytes; test: Antifungal activity against Trichophyton mentagrophytes DSM 4870 after 72 hrs by CLSI broth microdilution method; conditions: DSM 4870, 72 h
Procedure, shortened: (§3)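 Dermatophytes tested by CLSI broth microdilution for filamentous fungi (M38-A2). Serial two-fold dilutions of DMSO-dissolved compound in RPMI 1640, final 0.125–64. Inoculum was 0.4–5 × 10^4 CFU mL−1, incubated at 35 °C and read at 72 h. MIC80 is the lowest concentration giving ≥80% growth inhibition versus growth control. Median of five replicates, plus geometric mean.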

[21] = system: Trichophyton mentagrophytes; test: Antifungal activity against Trichophyton mentagrophytes PMC 6515 after 72 hrs by CLSI broth microdilution method; conditions: PMC 6515, 72 h; procedure, shortened: as §3
[22] = system: Trichophyton mentagrophytes; test: Antifungal activity against Trichophyton mentagrophytes PMC 6531 after 72 hrs by CLSI broth microdilution method; conditions: PMC 6531, 72 h; procedure, shortened: as §3
[23] = system: Trichophyton mentagrophytes; test: Antifungal activity against Trichophyton mentagrophytes PMC 6509 after 72 hrs by CLSI broth microdilution method; conditions: PMC 6509, 72 h; procedure, shortened: as §3
[24] = system: Trichophyton mentagrophytes; test: Antifungal activity against Trichophyton mentagrophytes PMC 6503 after 72 hrs by CLSI broth microdilution method; conditions: PMC 6503, 72 h; procedure, shortened: as §3
[25] = system: Trichophyton mentagrophytes; test: Antifungal activity against Trichophyton mentagrophytes PMC 6552 after 72 hrs by CLSI broth microdilution method; conditions: PMC 6552, 72 h; procedure, shortened: as §3
Nannizzia gypsea [26] = test: Antifungal activity against Microsporum gypseum PMC 7303 after 72 hrs by CLSI broth microdilution method; conditions: PMC 7303, 72 h; procedure, shortened: as §3
Nannizzia gypsea [27] = test: Antifungal activity against Microsporum gypseum PMC 7331 after 72 hrs by CLSI broth microdilution method; conditions: PMC 7331, 72 h; procedure, shortened: as §3
Nannizzia gypsea [28] = test: Antifungal activity against Microsporum gypseum DSM 3824 after 72 hrs by CLSI broth microdilution method; conditions: DSM 3824, 72 h; procedure, shortened: as §3
Candida albicans [29] = test: Antifungal activity against Candida albicans ATCC 24433 after 48 hrs by CLSI broth microdilution method; conditions: ATCC 24433, 48 h; procedure, shortened: as §1
Candida albicans [30] = test: Antifungal activity against Candida albicans ATCC 3153 after 48 hrs by CLSI broth microdilution method; conditions: ATCC 3153, 48 h; procedure, shortened: as §1
Candida albicans [31] = test: Antifungal activity against Candida albicans ATCC 10231 after 48 hrs by CLSI broth microdilution method; conditions: ATCC 10231, 48 h; procedure, shortened: as §1
Candida albicans [32] = test: Antifungal activity against Candida albicans ATCC 76615 after 48 hrs by CLSI broth microdilution method; conditions: ATCC 76615, 48 h; procedure, shortened: as §1
Candida albicans [33] = test: Antifungal activity against Candida albicans ATCC 10261 after 48 hrs by CLSI broth microdilution method; conditions: ATCC 10261, 48 h; procedure, shortened: as §1

For O=C(OC(Cn1ccnc1)c1ccc(F)cc1)N1CCN(c2ccc([N+](=O)[O-])cc2)CC1 (stereo unspecified), the MIC50 (Candida albicans [1]) was 8 µg/mL (≈ 18.2 µM), the MIC50 (Candida albicans [2]) was 8 µg/mL (≈ 18.2 µM) and the MIC50 (Candida albicans [3]) was 8 µg/mL (≈ 18.2 µM). The MIC50 (Pichia kudriavzevii [4]) was 64 µg/mL (≈ 146 µM), the MIC50 (Pichia kudriavzevii [5]) was 16 µg/mL (≈ 36.4 µM) and the MIC50 (Candida tropicalis [6]) was 32 µg/mL (≈ 72.8 µM). It also gave an MIC50 (Candida tropicalis [7]) of 128 µg/mL (≈ 291 µM), an MIC50 (Candida parapsilosis [8]) of 4 µg/mL (≈ 9.1 µM) and an MIC50 (Candida parapsilosis [9]) of 16 µg/mL (≈ 36.4 µM). The MIC50 (Nakaseomyces glabratus [10]) was 64 µg/mL (≈ 146 µM), the MIC50 (Nakaseomyces glabratus [11]) was 64 µg/mL (≈ 146 µM) and the MIC50 (Cryptococcus neoformans [12]) was 128 µg/mL (≈ 291 µM). For the same compound, the MIC50 (Cryptococcus neoformans [13]) was 16 µg/mL (≈ 36.4 µM), the MIC50 (Cryptococcus neoformans [14]) was 64 µg/mL (≈ 146 µM) and the MIC50 (Cryptococcus neoformans [15]) was 8 µg/mL (≈ 18.2 µM). The MIC50 (Cryptococcus neoformans [16]) was 16 µg/mL (≈ 36.4 µM), the MIC50 (Cryptococcus neoformans [17]) was 32 µg/mL (≈ 72.8 µM) and the MIC50 (Cryptococcus neoformans [18]) was 16 µg/mL (≈ 36.4 µM). It also gave an MIC50 (Cryptococcus neoformans [19]) of 16 µg/mL (≈ 36.4 µM), an MIC80 [20] of 64 µg/mL (≈ 146 µM) and an MIC80 [21] of 64 µg/mL (≈ 146 µM). For the same compound, the MIC80 [22] was 64 µg/mL (≈ 146 µM), the MIC80 [23] was 64 µg/mL (≈ 146 µM) and the MIC80 [24] was 32 µg/mL (≈ 72.8 µM). The MIC80 [25] was 32 µg/mL (≈ 72.8 µM), the MIC80 (Nannizzia gypsea [26]) was 32 µg/mL (≈ 72.8 µM) and the MIC80 (Nannizzia gypsea [27]) was 32 µg/mL (≈ 72.8 µM). For the same compound, the MIC80 (Nannizzia gypsea [28]) was 64 µg/mL (≈ 146 µM), the MIC50 (Candida albicans [29]) was 32 µg/mL (≈ 72.8 µM) and the MIC50 (Candida albicans [30]) was 16 µg/mL (≈ 36.4 µM). It also gave an MIC50 (Candida albicans [31]) of 32 µg/mL (≈ 72.8 µM), an MIC50 (Candida albicans [32]) of 128 µg/mL (≈ 291 µM) and an MIC50 (Candida albicans [33]) of 8 µg/mL (≈ 18.2 µM).
Work on O=C(Nc1ccc(N2CCN(C(=O)c3ccco3)CC2)cc1)OC(Cn1ccnc1)c1ccc(F)cc1 (stereo unspecified) yielded an MIC50 (Candida albicans [1]) of 128 µg/mL (≈ 254 µM), an MIC50 (Candida albicans [2]) of 128 µg/mL (≈ 254 µM) and an MIC50 (Candida albicans [3]) of 128 µg/mL (≈ 254 µM). The MIC50 (Pichia kudriavzevii [4]) was 128 µg/mL (≈ 254 µM), the MIC50 (Pichia kudriavzevii [5]) was 128 µg/mL (≈ 254 µM) and the MIC50 (Candida tropicalis [6]) was 128 µg/mL (≈ 254 µM). The MIC50 (Candida tropicalis [7]) was 128 µg/mL (≈ 254 µM), the MIC50 (Candida parapsilosis [8]) was 128 µg/mL (≈ 254 µM) and the MIC50 (Candida parapsilosis [9]) was 128 µg/mL (≈ 254 µM). For the same compound, the MIC50 (Nakaseomyces glabratus [10]) was 128 µg/mL (≈ 254 µM), the MIC50 (Nakaseomyces glabratus [11]) was 128 µg/mL (≈ 254 µM) and the MIC50 (Cryptococcus neoformans [12]) was 64 µg/mL (≈ 127 µM). The MIC50 (Cryptococcus neoformans [13]) was 16 µg/mL (≈ 31.8 µM), the MIC50 (Cryptococcus neoformans [14]) was 64 µg/mL (≈ 127 µM) and the MIC50 (Cryptococcus neoformans [15]) was 1 µg/mL (≈ 1.99 µM). It also gave an MIC50 (Cryptococcus neoformans [16]) of 16 µg/mL (≈ 31.8 µM), an MIC50 (Cryptococcus neoformans [17]) of 32 µg/mL (≈ 63.6 µM) and an MIC50 (Cryptococcus neoformans [18]) of 16 µg/mL (≈ 31.8 µM). It also gave an MIC50 (Cryptococcus neoformans [19]) of 16 µg/mL (≈ 31.8 µM), an MIC80 [20] of 128 µg/mL (≈ 254 µM) and an MIC80 [21] of 128 µg/mL (≈ 254 µM). For the same compound, the MIC80 [22] was 128 µg/mL (≈ 254 µM), the MIC80 [23] was 128 µg/mL (≈ 254 µM) and the MIC80 [24] was 128 µg/mL (≈ 254 µM). The MIC80 [25] was 128 µg/mL (≈ 254 µM), the MIC80 (Nannizzia gypsea [26]) was 64 µg/mL (≈ 127 µM) and the MIC80 (Nannizzia gypsea [27]) was 128 µg/mL (≈ 254 µM). It also gave an MIC80 (Nannizzia gypsea [28]) of 128 µg/mL (≈ 254 µM), an MIC50 (Candida albicans [29]) of 128 µg/mL (≈ 254 µM) and an MIC50 (Candida albicans [30]) of 128 µg/mL (≈ 254 µM). The MIC50 (Candida albicans [31]) was 128 µg/mL (≈ 254 µM), the MIC50 (Candida albicans [32]) was 128 µg/mL (≈ 254 µM) and the MIC50 (Candida albicans [33]) was 32 µg/mL (≈ 63.6 µM).
